According to ChEMBL document CHEMBL4261557, “MAO inhibitory activity of bromo-2-phenylbenzofurans: synthesis, in vitro study, and docking calculations” (Medchemcomm, 2017):

Experiments:
[1] = biological target: T1, Amine oxidase [flavin-containing] A (Homo sapiens, UniProt P21397); assay: (§1) Inhibition of recombinant human MAO-A expressed in baculovirus infected insect cells assessed as reduction in H2O2 production using p-tyramine as substrate pretreated for 15 mins followed by substrate addition and measured over 15 mins by Amplex red reagent based fluorimetric assay
T1 sequence (P21397 whole entry): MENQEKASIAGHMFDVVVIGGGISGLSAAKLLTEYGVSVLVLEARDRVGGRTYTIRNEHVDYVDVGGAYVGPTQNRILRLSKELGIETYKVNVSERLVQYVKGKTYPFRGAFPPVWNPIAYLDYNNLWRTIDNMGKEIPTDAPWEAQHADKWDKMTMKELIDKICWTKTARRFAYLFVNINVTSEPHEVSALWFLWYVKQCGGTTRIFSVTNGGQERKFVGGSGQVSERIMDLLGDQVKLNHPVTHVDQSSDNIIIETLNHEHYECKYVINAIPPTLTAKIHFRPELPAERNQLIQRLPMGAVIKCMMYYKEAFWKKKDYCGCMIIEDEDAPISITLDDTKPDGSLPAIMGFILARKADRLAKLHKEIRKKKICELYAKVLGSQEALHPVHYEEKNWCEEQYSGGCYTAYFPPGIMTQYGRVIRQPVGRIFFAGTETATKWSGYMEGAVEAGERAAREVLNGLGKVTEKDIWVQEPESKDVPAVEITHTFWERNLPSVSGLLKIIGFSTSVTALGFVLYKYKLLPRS

SH-SY5Y = assay: Cytotoxicity against human SH-SY5Y cells assessed as reduction in cell viability at 1 to 10 uM after 24 hrs by MTT assay; assay type: cell-based
Procedure, shortened: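 SH-SY5Y neuroblastoma cells seeded at 1.106 mL–1, incubated overnight, then exposed 24 h to compound at 1 or 10 μM in 1% DMSO; 1% DMSO as negative control. MTT (5 mg ml–1 in PBS, 10%) added for 2 h at 37 °C, crystals dissolved in DMSO, absorbance 540 nm; viability = treated/control absorbance × 100. Mean ± S.E.M., ≥5 cultures.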

Homo sapiens = organism: Homo sapiens; assay: Selectivity index, ratio of IC50 for recombinant human MAO-A expressed in baculovirus infected insect cells to IC50 for recombinant human MAO-B expressed in baculovirus infected insect cells
Procedure, shortened: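 Ratio of IC50 against hMAO-A to IC50 against hMAO-B, both measured by the Amplex Red/p-tyramine fluorimetric assay with recombinant enzymes from insect cells.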

[2] = biological target: T2, Amine oxidase [flavin-containing] B (Homo sapiens, UniProt P27338); assay: biochemical
T2 sequence (P27338 whole entry): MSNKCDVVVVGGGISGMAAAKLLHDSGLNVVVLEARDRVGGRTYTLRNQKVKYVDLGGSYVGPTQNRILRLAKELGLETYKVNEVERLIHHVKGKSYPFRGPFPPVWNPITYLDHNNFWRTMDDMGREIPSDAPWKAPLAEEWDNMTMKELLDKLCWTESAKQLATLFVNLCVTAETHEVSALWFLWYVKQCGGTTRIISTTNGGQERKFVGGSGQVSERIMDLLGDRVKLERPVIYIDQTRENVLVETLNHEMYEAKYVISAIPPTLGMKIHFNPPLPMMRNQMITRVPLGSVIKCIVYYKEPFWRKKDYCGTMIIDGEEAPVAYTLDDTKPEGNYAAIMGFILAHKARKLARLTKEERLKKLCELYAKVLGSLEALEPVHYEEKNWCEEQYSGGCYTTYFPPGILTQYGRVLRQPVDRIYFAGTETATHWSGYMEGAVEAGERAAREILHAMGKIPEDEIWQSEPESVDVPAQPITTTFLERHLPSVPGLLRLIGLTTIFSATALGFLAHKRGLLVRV

[3] = biological target: T1, Amine oxidase [flavin-containing] A; assay: as §1, with “production at 100 uM” for “production”, “assay relative to control” for “assay”; conditions: 0.25 h
[4] = biological target: T2, Amine oxidase [flavin-containing] B; assay: as §1, with “MAO-B” for “MAO-A”, “production at 100 uM” for “production”, “assay relative to control” for “assay”; conditions: 0.25 h
Procedure, shortened: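 hMAO-B from baculovirus-infected BTI-TN-5B1-4 insect cells, 7.5 μg protein, matched to 165 pmol p-tyramine/min. Preincubated with inhibitor in 0.05 M phosphate buffer pH 7.4, 15 min at 37 °C. Started with 200 μM Amplex Red, 1 U mL–1 HRP, 1 mM p-tyramine (final). Fluorescence (ex 545/em 590 nm) over 15 min at 37 °C, minus no-enzyme background; percent inhibition at 100 μM.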

| IC50 [1] [µM] | IC50 [2] [µM] | inhibition at 100 µM [3] [%] | inhibition at 100 µM [4] [%] | Structure (SMILES) | Activity (SH-SY5Y) | Ratio IC50 (Homo sapiens) |
| --- | --- | --- | --- | --- | --- | --- |
| > 100 | 0.88 | – | – | Cc1ccc2oc(-c3ccccc3)cc2c1 | Non-Toxic | > 114 |
| > 100 | 0.25 | – | – | Cc1ccc2oc(-c3cccc(Br)c3)cc2c1 | Non-Toxic | > 400 |
| 8.12 | 1.13 | – | – | Brc1ccccc1-c1cc2ccccc2o1 | Non-Toxic | 7.2 |
| 100 | 10.7 | 53.9 | – | Cc1cccc2cc(-c3ccccc3)oc12 | Non-Toxic | 9.3 |
| > 100 | 100 | – | 46.1 | Cc1ccc2oc(-c3ccc(Br)cc3)cc2c1 | Non-Toxic | – |
| > 100 | > 100 | – | – | c1ccc(-c2cc3ccccc3o2)cc1 | Non-Toxic | – |
| > 100 | 0.34 | – | – | Brc1ccc(-c2cc3ccccc3o2)cc1 | Non-Toxic | > 294 |
| 100 | 1.17 | 51 | – | Brc1cccc(-c2cc3ccccc3o2)c1 | Non-Toxic | 85.5 |
| > 100 | 3.98 | – | – | Cc1cccc2cc(-c3cccc(Br)c3)oc12 | Non-Toxic | > 25.2 |
| 11 | 0.2 | – | – | Cc1ccc2oc(-c3ccccc3Br)cc2c1 | Non-Toxic | 55 |
| 100 | 9.68 | 44.8 | – | Cc1cccc2cc(-c3ccccc3Br)oc12 | Non-Toxic | 11.5 |
| 100 | 0.95 | 46.8 | – | Cc1cccc2cc(-c3ccc(Br)cc3)oc12 | Non-Toxic | 95.2 |
